Results: ChEMBL document CHEMBL3769381 (J Med Chem, 2016)
Calls of active or inactive are those of the source. No cut-off for these calls is given here.

Experiments:
Adenosine receptor A1 [1] = biological target: T1, Adenosine receptor A1 (Homo sapiens, UniProt P30542); assay: Agonist activity at human Adenosine A1 receptor expressed in yeast cells coexpressed with chimeric GPA1/Galphai1 after 16 hrs by beta galactosidase reporter gene assay; assay type: cell-based
T1 sequence (P30542 whole entry): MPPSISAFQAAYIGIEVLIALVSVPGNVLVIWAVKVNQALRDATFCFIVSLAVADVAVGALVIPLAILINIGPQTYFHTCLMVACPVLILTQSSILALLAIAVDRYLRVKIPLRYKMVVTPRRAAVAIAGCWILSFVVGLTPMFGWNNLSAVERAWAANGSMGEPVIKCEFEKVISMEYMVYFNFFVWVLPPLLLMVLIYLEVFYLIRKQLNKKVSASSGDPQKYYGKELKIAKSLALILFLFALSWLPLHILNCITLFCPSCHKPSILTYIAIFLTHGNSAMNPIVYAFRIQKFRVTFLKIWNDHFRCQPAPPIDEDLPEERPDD

Adenosine receptor A2a [2] = biological target: T2, Adenosine receptor A2a (Homo sapiens, UniProt P29274); assay: Agonist activity at human Adenosine A2A receptor expressed in yeast cells coexpressed with chimeric GPA1/Galphas after 16 hrs by beta-galactosidase reporter gene assay; assay type: cell-based
T2 sequence (P29274 whole entry): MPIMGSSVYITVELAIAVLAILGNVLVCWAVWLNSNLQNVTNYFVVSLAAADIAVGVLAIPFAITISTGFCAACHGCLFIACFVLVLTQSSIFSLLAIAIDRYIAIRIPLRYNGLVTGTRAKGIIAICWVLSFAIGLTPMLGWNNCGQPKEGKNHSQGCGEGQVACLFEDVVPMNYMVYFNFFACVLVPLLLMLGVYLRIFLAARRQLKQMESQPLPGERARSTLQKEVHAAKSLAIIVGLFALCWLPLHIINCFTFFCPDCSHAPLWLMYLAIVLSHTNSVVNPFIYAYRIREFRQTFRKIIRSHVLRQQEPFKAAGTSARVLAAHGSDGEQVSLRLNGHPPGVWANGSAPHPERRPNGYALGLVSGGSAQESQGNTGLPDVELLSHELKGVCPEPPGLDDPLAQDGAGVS

Adenosine receptor A2b = biological target: T3, Adenosine receptor A2b (Homo sapiens, UniProt P29275); assay: Agonist activity at human Adenosine A2B receptor expressed in yeast cells coexpressed with chimeric GPA1/Galphas after 16 hrs by beta-galactosidase reporter gene assay; assay type: cell-based
T3 sequence (P29275 whole entry): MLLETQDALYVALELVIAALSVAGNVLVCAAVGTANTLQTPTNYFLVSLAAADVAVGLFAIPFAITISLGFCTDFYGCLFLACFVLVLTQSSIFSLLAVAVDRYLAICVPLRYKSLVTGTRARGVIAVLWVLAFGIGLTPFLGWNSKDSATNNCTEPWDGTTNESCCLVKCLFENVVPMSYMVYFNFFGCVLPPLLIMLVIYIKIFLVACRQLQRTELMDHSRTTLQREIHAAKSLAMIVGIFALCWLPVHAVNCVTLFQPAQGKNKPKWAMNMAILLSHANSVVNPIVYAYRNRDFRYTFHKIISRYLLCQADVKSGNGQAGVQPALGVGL
How it was run: (§1)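 Yeast (Δfar1, FUS1-lacZ) express A2BR from the GAPDH promoter alongside Gpa1p/Gαs chimera. The OD600 is 0.02 and compound is added in 1% v/v DMSO for 16 h at 30°C. β-Galactosidase is read with ONPG at OD430, normalised as (OD430−OD620)/OD620. Three-parameter logistic fit gives EC50 and Emax. Data are from 5-8 independent experiments.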

[3] = biological target: T4, Adenosine receptor A2b (Homo sapiens) (UniProt P29275); assay: Agonist activity at human Adenosine A2B receptor expressed in yeast cells coexpressed with chimeric GPA1/Galphas after 16 hrs by beta-galactosidase reporter gene assay relative to NECA; assay type: cell-based
T4 sequence (whole entry): T3 sequence (P29275 whole entry)
How it was run: as §1, with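 “(OD430−OD620)/OD620. […]” for “(OD430−OD620)/OD620.”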

[4] = biological target: T4, Adenosine receptor A2b (Homo sapiens); assay: Binding affinity to human Adenosine A2B receptor expressed in yeast cells coexpressed with GPA1/Galphas; assay type: cell-based
How it was run: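 pKA is derived by non-linear regression of the operational model of agonism applied to 16 h yeast FUS1-lacZ concentration-response data, with A2BR coupled to the GPA1/Gαs chimera.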

Adenosine receptor A1 [5] = biological target: T1, Adenosine receptor A1; assay: Agonist activity at human Adenosine A1 receptor transfected in CHO-K1 cells assessed as inhibition of forskolin-stimulated cAMP production after 30 mins by multimode microplate reader analysis; assay type: functional, cell-based
Adenosine receptor A3 = biological target: T5, Adenosine receptor A3 (Homo sapiens, UniProt P0DMS8); assay: Agonist activity at human Adenosine A3 receptor transfected in CHO-K1 cells assessed as inhibition of forskolin-stimulated cAMP production after 30 mins by multimode microplate reader analysis; assay type: functional, cell-based
T5 sequence (P0DMS8 whole entry): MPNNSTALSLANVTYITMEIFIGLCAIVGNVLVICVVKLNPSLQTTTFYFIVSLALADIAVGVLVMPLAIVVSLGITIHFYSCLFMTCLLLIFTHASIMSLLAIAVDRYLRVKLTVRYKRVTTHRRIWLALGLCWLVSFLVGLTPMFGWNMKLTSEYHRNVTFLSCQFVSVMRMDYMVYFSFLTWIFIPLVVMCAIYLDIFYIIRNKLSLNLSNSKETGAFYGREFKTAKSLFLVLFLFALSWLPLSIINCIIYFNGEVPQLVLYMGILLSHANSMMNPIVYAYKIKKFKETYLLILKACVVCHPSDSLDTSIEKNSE
How it was run: (§2)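 CHO-K1 cells are transiently transfected with receptor (2 µg DNA, FuGene 6) and harvested at 48 h. They are co-incubated with 10 µM forskolin and ligand (10 pM to 1 µM) for 30 min at room temperature. cAMP is measured by LANCE kit. Data are expressed as % of the 10 µM forskolin response.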

[6] = biological target: T6, Adenosine receptor A3 (Homo sapiens) (UniProt P0DMS8); assay: Agonist activity at human Adenosine A3 receptor transfected in CHO-K1 cells assessed as inhibition of forskolin-stimulated cAMP production after 30 mins by multimode microplate reader analysis relative to total forskolin; assay type: functional, cell-based; set-up: concentration or dose not given beside the values
T6 sequence (whole entry): T5 sequence (P0DMS8 whole entry)
How it was run: as §2, with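 “h. Cells are resuspended in PBS with 0.1% BSA and 25 µM rolipram, at 2500 cells/well.” for “h.”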

[7] = biological target: T7, Adenosine receptor A1 (Homo sapiens) (UniProt P30542)
T7 sequence (whole entry): T1 sequence (P30542 whole entry)

Adenosine receptor A2a [8] = biological target: T2, Adenosine receptor A2a
[9] = biological target: T7, Adenosine receptor A1 (Homo sapiens); remark: listed apart in the source
Adenosine receptor A2a [10] = biological target: T2, Adenosine receptor A2a; remark: listed apart in the source
[11] = biological target: T4, Adenosine receptor A2b (Homo sapiens)
[12] = biological target: T7, Adenosine receptor A1 (Homo sapiens); assay: Agonist activity at human Adenosine A1 receptor expressed in yeast cells coexpressed with chimeric GPA1/Galphai1 at 100 uM after 16 hrs by beta galactosidase reporter gene assay; assay type: cell-based
How it was run: (§3)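 Human receptor expressed from GAPDH promoter (p426-GPD) in Δfar1 FUS1-lacZ yeast with Gpa1p(1-467) carrying the 5 C-terminal Gα residues. Cells are grown overnight in SD-URA at 30°C, diluted 1:10 and grown 8 h. They are set to OD600 0.02 and given compound at 1% v/v DMSO for 16 h at 30°C. A2A strain is grown in SD-URA-HIS, with 5 mM 3-amino-triazole in treatment media. Read-out: ONPG, (OD430−OD620)/OD620.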

Adenosine receptor A2a [13] = biological target: T2, Adenosine receptor A2a; assay: Agonist activity at human Adenosine A2A receptor expressed in yeast cells coexpressed with chimeric GPA1/Galphas at 100 uM after 16 hrs by beta-galactosidase reporter gene assay; assay type: cell-based; how it was run: as §3
[14] = biological target: T4, Adenosine receptor A2b (Homo sapiens); assay: Agonist activity at human Adenosine A2B receptor expressed in yeast cells coexpressed with chimeric GPA1/Galphas at 100 µM after 16 hrs by beta-galactosidase reporter gene assay; assay type: cell-based
How it was run: as §1, with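 “(OD430−OD620)/OD620. […]” for “(OD430−OD620)/OD620.”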

Adenosine receptor A1 [15] = biological target: T1, Adenosine receptor A1; assay: Displacement of [3H]CPX from human Adenosine A1 receptor expressed in DDT1MF-2 cells; assay type: cell-based
Adenosine receptor A1 [16] = biological target: T1, Adenosine receptor A1; assay: Displacement of [3H]CPX from human Adenosine A1 receptor expressed in CHO cells; assay type: cell-based
Adenosine receptor A1 [17] = biological target: T1, Adenosine receptor A1; assay: Competitive antagonist activity at human Adenosine A1 receptor expressed in yeast cells after 16 hrs by LacZ reporter gene assay; assay type: cell-based; details: read-out: pA2 (converted)

Structure (SMILES): CCNC(=O)[C@H]1O[C@@H](n2cnc3c(N[C@@H]4CCC[C@H]4OCc4ccccc4)ncnc32)[C@H](O)[C@@H]1O
- EC50 (Adenosine receptor A1 [1]): 1000 nM
- EC50 (Adenosine receptor A2a [2]): 15800 nM
- EC50 (Adenosine receptor A2b): 126000 nM
- Emax [3]: 32.2%
- pKA [4]: 3.5
- IC50 (Adenosine receptor A1 [5]): 0.0295 nM
- IC50 (Adenosine receptor A3): 269 nM
- Activity [6]: -38%
- pKA [7]: 4.3
- pKA (Adenosine receptor A2a [8]): 3.9
- log(activity) [9]: 1.6
- log(activity) (Adenosine receptor A2a [10]): 0.5
- log(activity) [11]: 0.1

Structure (SMILES): O[C@@H]1[C@H](O)[C@@H](CSc2ccccc2F)O[C@H]1n1cnc2c(N[C@@H]3CCC[C@H]3O)ncnc21 [GS-9667]
- Activity [12]: inactive
- Activity (Adenosine receptor A2a [13]): inactive
- Activity [14]: inactive
- Ki (Adenosine receptor A1 [15]): 113 nM
- Ki (Adenosine receptor A1 [16]): 1100 nM
- pKA [4]: inactive
- Kb (Adenosine receptor A1 [17]): 5010 nM
- pKA [7]: inactive
- pKA (Adenosine receptor A2a [8]): inactive

Structure (SMILES): O[C@@H]1[C@H](O)[C@@H](CSc2ccccc2F)O[C@H]1n1cnc2c(N[C@@H]3CCC[C@H]3OCc3ccccc3)ncnc21
- Activity [12]: inactive
- Activity (Adenosine receptor A2a [13]): inactive
- Activity [14]: inactive
- pKA [4]: inactive
- Kb (Adenosine receptor A1 [17]): 398 nM
- pKA [7]: inactive
- pKA (Adenosine receptor A2a [8]): inactive
